Data on 1 compound can be found in ChEMBL document CHEMBL4342528, “Discovery of a First-in-Class Protein Arginine Methyltransferase 6 (PRMT6) Covalent Inhibitor” (J Med Chem, 2020).

Each structure is given as a SMILES string. Activity calls are given as the source filed them. No cut-off for these calls is given here.

The term Ki denotes the equilibrium dissociation constant of an inhibitor or competing ligand from its target. A higher Ki goes with weaker binding. As usually defined, the inhibition is the share of the control response that was lost under treatment. By IC50 is commonly meant the concentration that gives 50% inhibition.

The target in assay [1] is T1, Protein arginine N-methyltransferase 6 (Homo sapiens, UniProt Q96LA8). Kind of assay: Inhibition of human PRMT6 pre-incubated for 1 to 30 mins using [3H]SAM as donor and [3H]methylated biotin-labeled peptide as substrate by scintillation proximity assay. A general note: In a scintillation proximity assay essentially only radioactivity close to the scintillant gives light.

In assay [2] the target is Protein arginine N-methyltransferase 8 (Homo sapiens, UniProt Q9NR22). Kind of assay: Inhibition of PRMT8 (unknown origin) assessed as reduction in incorporation of [3H]-labeled methyl group into biotinylated substrate using [3H-SAM] at 50 uM incubated for 1 hr by scintillation proximity assay relative to control. The method in brief:
(§1)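 Panel of 33 methyltransferases (22 PKMTs, 3 DNMTs, 8 PRMTs), each tested at 10 and 50 μM compound. Activity was read as ³H-methyl transfer from ³H-SAM in a radiometric assay done as previously described.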

The target in assay [3] is Histone-lysine N-methyltransferase SETD7 (Homo sapiens) (UniProt Q8WTS6). The experiment in a line: Inhibition of SETD7 (unknown origin) at 50 uM assessed as reduction in incorporation of [3H]-labeled methyl group into biotinylated substrate using [3H-SAM] at 50 uM incubated for 1 hr by scintillation proximity assay relative to control. The method in brief:
as §1

Assay [4] has as its target Histone-lysine N-methyltransferase ASH1L (Homo sapiens) (UniProt Q9NR48). Kind of assay: Inhibition of ASH1L (unknown origin) at 10 uM using [3H-SAM] and nucleosome as substrate incubated for 1 hr by scintillation proximity assay. An outline of the steps:
as §1

Assay [5] has as its target T2, Histone-arginine methyltransferase CARM1 (Homo sapiens) (UniProt Q86X55).
T2 sequence (whole entry): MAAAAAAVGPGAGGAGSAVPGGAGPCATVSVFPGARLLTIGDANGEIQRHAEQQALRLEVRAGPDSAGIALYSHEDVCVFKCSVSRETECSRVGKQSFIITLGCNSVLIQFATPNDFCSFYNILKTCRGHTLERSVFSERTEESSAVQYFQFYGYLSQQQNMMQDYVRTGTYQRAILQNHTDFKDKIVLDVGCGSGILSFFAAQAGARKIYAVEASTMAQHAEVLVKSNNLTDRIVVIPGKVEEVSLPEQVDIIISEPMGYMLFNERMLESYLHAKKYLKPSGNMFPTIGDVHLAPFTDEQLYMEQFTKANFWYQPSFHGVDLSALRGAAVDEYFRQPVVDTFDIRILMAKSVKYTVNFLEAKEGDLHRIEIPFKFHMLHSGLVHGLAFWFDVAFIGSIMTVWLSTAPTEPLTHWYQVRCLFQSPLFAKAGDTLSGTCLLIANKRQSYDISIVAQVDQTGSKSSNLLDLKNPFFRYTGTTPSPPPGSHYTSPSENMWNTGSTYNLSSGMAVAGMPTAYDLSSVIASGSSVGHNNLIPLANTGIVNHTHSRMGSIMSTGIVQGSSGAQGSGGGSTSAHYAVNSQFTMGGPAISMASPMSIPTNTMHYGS
Kind of assay: Inhibition of PRMT4 (unknown origin) assessed as reduction in incorporation of [3H]-labeled methyl group into biotinylated substrate using [3H-SAM] at 50 uM incubated for 1 hr by scintillation proximity assay relative to control. An outline of the steps: as §1

The target in assay [6] is T1, Protein arginine N-methyltransferase 6. Kind of assay: Time dependent inhibition of human PRMT6 pre-incubated for 1 to 30 mins using [3H]SAM as donor and [3H]methylated biotin-labeled peptide as substrate by scintillation proximity assay. The conditions noted are these: TDE = time-dependent effect.
Target sequence in this assay (Q96LA8 whole entry, looked up): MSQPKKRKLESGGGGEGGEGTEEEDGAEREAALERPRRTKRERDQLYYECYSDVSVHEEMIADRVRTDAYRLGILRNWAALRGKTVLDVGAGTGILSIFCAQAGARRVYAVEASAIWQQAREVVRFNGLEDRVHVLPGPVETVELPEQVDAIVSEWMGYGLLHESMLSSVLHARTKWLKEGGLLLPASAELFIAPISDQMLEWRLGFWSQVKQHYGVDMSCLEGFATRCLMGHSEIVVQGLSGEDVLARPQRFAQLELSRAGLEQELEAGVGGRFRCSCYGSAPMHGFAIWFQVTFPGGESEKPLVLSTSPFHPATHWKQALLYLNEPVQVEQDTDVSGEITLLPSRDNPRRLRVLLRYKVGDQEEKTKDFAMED
For assay [7], the target named is Histone-lysine N-methyltransferase SUV39H1 (Homo sapiens) (UniProt O43463). Kind of assay: Inhibition of SUV39H1 (unknown origin) assessed as reduction in incorporation of [3H]-labeled methyl group into biotinylated substrate using [3H-SAM] at 50 uM incubated for 1 hr by scintillation proximity assay relative to control. An outline of the steps: as §1
Assay [8] has as its target DNMT3B-DNMT3L complex (Homo sapiens) (UniProt Q9UBC3+Q9UJW3). The experiment in a line: Inhibition of DNMT3B/3L (unknown origin) at 10 uM using un-biotinylated Poly(2'-deoxyinosinic-2'-deoxycytidylic acid) substrate using [3H-SAM] incubated for 1 hr by scintillation proximity assay. Format: protein-complex assay. An outline of the steps: as §1
Assay [9] addresses Histone-lysine N-methyltransferase SETD7 (Homo sapiens) (UniProt Q8WTS6). Kind of assay: Inhibition of SETD7 (unknown origin) assessed as reduction in incorporation of [3H]-labeled methyl group into biotinylated substrate using [3H-SAM] at 10 uM incubated for 1 hr by scintillation proximity assay. An outline of the steps:
as §1

Assay [10] has as its target Protein arginine N-methyltransferase 9 (Homo sapiens) (UniProt Q6P2P2). Kind of assay: Inhibition of PRMT9 (unknown origin) assessed as reduction in incorporation of [3H]-labeled methyl group into biotinylated substrate using [3H-SAM] at 10 uM incubated for 1 hr by scintillation proximity assay. An outline of the steps:
as §1

In assay [11] the target is Histone-lysine N-methyltransferase SETD2 (Homo sapiens) (UniProt Q9BYW2). Kind of assay: Inhibition of SETD2 (unknown origin) assessed as reduction in incorporation of [3H]-labeled methyl group into biotinylated substrate using [3H-SAM] at 10 uM incubated for 1 hr by scintillation proximity assay. An outline of the steps:
as §1

Assay [12] deals with Histone-lysine N-methyltransferase 2A (Homo sapiens) (UniProt Q03164). The experiment in a line: Inhibition of MLL1 (unknown origin) assessed as reduction in incorporation of [3H]-labeled methyl group into biotinylated substrate using [3H-SAM] at 10 uM incubated for 1 hr by scintillation proximity assay. An outline of the steps:
as §1

Assay [13] concerns the target T1, Protein arginine N-methyltransferase 6. Kind of assay: Inhibition of PRMT6 (unknown origin) assessed as reduction in incorporation of [3H]-labeled methyl group into biotinylated substrate using [3H-SAM] at 50 uM incubated for 1 hr by scintillation proximity assay relative to control. An outline of the steps:
as §1
Target sequence in this assay (Q96LA8 whole entry, looked up): as above

Assay [14] addresses Histone-lysine N-methyltransferase EZH2 (Homo sapiens) (UniProt Q15910). The experiment in a line: Inhibition of PRC2 (unknown origin) assessed as reduction in incorporation of [3H]-labeled methyl group into biotinylated substrate using [3H-SAM] at 10 uM incubated for 1 hr by scintillation proximity assay. An outline of the steps: as §1
For assay [15], the target named is N-lysine methyltransferase SMYD2 (Homo sapiens) (UniProt Q9NRG4). Kind of assay: Inhibition of SMYD2 (unknown origin) assessed as reduction in incorporation of [3H]-labeled methyl group into biotinylated substrate using [3H-SAM] at 10 uM incubated for 1 hr by scintillation proximity assay. The method in brief:
as §1

Assay [16] addresses Protein arginine N-methyltransferase 3 (Homo sapiens, UniProt O60678). Kind of assay: Inhibition of human PRMT3 using [3H]SAM as donor and [3H]methylated biotin-labeled peptide as substrate by scintillation proximity assay. An outline of the steps:
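Compound titrated into the reaction; 1 h enzyme–compound preincubation stated for PRMT6. Methylated peptide captured on streptavidin/scintillant-coated plates and counted (cpm). IC50 from concentration–response, triplicate, mean ± SD.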

The species named for assay [17] is Homo sapiens. The experiment in a line: Selectivity index, ratio of IC50 for human PRMT8 to IC50 for human PRMT6. The method in brief: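 Radiometric SPA: ³H-methyl transfer from ³H-SAM to biotin-labeled peptide, captured on streptavidin/scintillant-coated plate, counts per minute read; substrate and cofactor each at their Km for the enzyme; compound titrated; IC50 from triplicate determinations, mean ± SD.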

The target of assay [18] is Protein arginine N-methyltransferase 1 (Homo sapiens, UniProt Q99873). Kind of assay: Inhibition of human PRMT1 using [3H]SAM as donor and [3H]methylated biotin-labeled peptide as substrate by scintillation proximity assay.
Assay [19] is filed under the species Homo sapiens. Kind of assay: Inhibition of DNMT3A/3L (unknown origin) at 10 uM using un-biotinylated Poly(2'-deoxyinosinic-2'-deoxycytidylic acid) substrate using [3H-SAM] incubated for 1 hr by scintillation proximity assay. An outline of the steps: as §1

Histone-lysine N-methyltransferase SETD7 (Homo sapiens), sequence (Q8WTS6 whole entry): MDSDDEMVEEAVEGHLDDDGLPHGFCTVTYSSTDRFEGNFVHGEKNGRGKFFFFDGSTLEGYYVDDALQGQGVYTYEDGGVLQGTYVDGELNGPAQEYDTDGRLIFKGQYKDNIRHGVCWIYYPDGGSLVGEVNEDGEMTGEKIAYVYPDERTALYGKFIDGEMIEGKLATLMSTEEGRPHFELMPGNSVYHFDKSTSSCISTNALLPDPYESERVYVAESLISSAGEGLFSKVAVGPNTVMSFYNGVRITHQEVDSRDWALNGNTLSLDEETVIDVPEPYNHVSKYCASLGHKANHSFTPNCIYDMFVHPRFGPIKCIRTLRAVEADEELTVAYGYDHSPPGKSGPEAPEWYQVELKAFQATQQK
Protein arginine N-methyltransferase 9 (Homo sapiens), sequence (Q6P2P2 whole entry): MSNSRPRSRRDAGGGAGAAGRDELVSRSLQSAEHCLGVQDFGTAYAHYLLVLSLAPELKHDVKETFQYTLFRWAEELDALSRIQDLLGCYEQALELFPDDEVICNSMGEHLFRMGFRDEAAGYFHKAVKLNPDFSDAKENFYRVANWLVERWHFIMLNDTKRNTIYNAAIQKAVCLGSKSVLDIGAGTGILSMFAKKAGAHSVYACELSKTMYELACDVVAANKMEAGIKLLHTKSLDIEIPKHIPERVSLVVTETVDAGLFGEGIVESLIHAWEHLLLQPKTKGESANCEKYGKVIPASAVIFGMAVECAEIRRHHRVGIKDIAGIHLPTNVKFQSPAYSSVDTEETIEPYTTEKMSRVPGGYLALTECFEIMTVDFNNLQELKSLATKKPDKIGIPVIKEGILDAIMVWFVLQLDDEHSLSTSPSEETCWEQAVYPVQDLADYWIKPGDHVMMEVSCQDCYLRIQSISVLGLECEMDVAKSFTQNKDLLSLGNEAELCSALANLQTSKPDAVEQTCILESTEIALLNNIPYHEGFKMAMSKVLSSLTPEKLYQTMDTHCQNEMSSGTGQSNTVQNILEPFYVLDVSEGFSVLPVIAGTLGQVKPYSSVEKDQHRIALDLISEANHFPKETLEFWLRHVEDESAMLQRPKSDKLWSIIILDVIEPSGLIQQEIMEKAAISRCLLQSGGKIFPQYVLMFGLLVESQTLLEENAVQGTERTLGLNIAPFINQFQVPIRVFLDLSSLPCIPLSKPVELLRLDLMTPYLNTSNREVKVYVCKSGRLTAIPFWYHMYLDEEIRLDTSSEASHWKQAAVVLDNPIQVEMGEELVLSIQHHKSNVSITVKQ
N-lysine methyltransferase SMYD2 (Homo sapiens), sequence (Q9NRG4 whole entry): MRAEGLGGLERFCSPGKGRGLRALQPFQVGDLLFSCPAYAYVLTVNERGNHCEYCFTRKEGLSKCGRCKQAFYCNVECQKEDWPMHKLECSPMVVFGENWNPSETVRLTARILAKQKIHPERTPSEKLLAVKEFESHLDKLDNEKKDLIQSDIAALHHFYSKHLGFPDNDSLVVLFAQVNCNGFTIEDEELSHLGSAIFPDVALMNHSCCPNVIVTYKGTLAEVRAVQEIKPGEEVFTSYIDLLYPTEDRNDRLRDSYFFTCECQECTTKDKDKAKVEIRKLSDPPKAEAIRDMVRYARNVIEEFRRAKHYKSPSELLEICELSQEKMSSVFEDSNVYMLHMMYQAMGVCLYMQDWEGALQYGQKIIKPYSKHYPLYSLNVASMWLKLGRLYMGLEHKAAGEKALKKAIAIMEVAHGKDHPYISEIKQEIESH
Protein arginine N-methyltransferase 3, sequence (O60678 whole entry): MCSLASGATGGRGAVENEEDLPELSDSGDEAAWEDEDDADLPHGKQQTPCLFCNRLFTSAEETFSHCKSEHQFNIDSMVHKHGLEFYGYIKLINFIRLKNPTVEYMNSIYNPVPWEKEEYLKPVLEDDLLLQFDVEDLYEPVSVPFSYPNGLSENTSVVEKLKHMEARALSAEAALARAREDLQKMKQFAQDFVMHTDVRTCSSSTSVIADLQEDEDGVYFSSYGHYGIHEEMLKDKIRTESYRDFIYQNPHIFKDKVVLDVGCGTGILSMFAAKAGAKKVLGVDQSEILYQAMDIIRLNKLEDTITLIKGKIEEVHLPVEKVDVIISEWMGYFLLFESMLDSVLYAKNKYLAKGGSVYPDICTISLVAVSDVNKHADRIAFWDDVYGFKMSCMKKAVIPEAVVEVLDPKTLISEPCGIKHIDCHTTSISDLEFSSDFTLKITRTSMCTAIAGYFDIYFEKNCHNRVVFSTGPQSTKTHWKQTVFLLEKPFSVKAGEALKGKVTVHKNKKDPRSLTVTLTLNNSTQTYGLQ
DNMT3B-DNMT3L complex (Homo sapiens), sequence (Q9UJW3 whole entry, looked up, other chains not shown): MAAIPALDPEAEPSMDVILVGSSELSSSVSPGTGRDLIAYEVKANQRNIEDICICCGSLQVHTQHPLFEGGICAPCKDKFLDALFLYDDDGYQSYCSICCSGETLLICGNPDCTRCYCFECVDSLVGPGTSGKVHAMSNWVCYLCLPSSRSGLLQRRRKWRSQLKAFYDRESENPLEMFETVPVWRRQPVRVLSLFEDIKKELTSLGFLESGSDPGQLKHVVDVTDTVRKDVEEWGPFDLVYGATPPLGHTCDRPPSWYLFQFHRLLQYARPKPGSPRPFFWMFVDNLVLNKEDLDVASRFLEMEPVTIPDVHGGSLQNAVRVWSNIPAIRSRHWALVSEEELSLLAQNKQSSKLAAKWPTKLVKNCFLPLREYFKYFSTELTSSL
Protein arginine N-methyltransferase 1, sequence (Q99873 whole entry): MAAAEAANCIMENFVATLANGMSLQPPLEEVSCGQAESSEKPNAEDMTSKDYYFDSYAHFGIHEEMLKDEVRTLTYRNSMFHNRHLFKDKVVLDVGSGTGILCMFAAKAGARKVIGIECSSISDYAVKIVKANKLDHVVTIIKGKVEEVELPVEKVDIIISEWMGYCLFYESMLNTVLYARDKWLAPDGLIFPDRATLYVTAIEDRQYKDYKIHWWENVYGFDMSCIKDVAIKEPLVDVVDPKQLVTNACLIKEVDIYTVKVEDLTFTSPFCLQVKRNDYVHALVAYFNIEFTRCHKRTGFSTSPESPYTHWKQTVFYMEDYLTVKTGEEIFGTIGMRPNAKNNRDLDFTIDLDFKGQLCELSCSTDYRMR
Histone-lysine N-methyltransferase EZH2 (Homo sapiens), sequence (Q15910 whole entry, looked up): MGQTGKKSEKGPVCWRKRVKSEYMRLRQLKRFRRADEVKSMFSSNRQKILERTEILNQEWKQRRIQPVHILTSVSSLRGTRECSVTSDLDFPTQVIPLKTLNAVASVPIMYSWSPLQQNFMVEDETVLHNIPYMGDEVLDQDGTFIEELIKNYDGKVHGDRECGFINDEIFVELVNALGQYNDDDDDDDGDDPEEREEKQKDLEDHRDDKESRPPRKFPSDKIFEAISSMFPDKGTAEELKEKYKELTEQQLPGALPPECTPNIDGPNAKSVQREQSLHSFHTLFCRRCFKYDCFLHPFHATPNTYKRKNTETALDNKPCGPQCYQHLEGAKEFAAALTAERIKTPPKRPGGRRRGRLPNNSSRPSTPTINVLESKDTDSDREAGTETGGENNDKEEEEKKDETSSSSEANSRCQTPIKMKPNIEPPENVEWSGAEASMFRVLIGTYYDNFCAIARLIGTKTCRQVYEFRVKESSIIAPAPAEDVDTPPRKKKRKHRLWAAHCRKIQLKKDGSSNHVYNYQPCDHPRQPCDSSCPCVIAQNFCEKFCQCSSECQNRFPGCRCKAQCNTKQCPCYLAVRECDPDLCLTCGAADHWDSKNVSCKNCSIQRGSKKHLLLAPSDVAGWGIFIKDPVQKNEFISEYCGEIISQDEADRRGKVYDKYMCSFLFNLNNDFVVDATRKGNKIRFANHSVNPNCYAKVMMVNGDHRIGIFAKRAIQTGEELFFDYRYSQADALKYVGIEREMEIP
Histone-lysine N-methyltransferase SUV39H1 (Homo sapiens), sequence (O43463 whole entry): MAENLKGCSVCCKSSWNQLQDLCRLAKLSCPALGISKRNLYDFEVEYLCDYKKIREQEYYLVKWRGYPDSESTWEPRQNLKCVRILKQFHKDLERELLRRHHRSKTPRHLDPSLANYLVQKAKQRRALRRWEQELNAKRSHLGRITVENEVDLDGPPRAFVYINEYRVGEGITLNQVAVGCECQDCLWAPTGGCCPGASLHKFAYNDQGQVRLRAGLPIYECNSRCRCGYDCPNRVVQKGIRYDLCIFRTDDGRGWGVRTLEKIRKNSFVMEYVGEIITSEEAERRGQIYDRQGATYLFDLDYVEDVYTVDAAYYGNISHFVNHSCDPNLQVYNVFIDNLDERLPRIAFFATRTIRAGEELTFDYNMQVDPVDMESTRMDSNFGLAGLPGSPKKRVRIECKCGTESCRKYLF
Protein arginine N-methyltransferase 8, sequence (Q9NR22 2-394 limits assumed): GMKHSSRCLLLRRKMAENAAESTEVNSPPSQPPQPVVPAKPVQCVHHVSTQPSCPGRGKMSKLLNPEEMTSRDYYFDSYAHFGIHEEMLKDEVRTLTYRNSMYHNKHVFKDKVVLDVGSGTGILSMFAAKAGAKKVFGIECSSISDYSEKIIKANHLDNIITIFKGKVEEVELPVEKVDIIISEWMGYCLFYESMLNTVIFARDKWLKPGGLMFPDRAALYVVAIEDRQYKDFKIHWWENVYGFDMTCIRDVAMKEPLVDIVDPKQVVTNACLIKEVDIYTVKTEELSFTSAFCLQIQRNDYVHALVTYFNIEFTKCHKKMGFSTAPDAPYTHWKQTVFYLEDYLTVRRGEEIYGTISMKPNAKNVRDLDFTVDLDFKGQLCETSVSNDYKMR

`C=CC(=O)Nc1cccc(-c2c[nH]cc2CN(C)CCN)c1` registered a Ki in [1] of 16 nM. Also, the Kinact in assay [1] was 0.08 min⁻¹. In addition, the inhibition in assay [2] was greater than 50%; in assay [3], greater than 50%; in assay [5], greater than 50%; in assay [6], “Tde”; in assay [7], greater than 50%; in [13] it was greater than 50%. Besides, the inhibition entry in assay [4], in [8], in assay [9], in assay [10], in assay [11] and in [12] was “inactive” each time. Also, the inhibition result (in assay [14]; in [15]; in the assay filed under Homo sapiens [19]) was “inactive” each time. The IC50 is 3000 nM in assay [16] and 100 nM in assay [18]. In addition, in the assay filed under Homo sapiens [17], the Ratio IC50 stood at 6.
